# According to ChEMBL document CHEMBL4325893, “Synthesis and antibacterial profiles of targeted triclosan derivatives” (2019):
# Columns and labels:
# [1] = system: Staphylococcus epidermidis; assay: Antibacterial activity against Staphylococcus epidermidis 155 after 18 hrs; assay type: functional; settings: Staphylococcus epidermidis, 155, 18 h
# In short: (§1)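 Broth microdilution in Nutrient Broth No. 2; stocks in ethanol diluted to 0.01–128 µg/ml (triclosan) or 0.25–256 µg/ml (glycosides). Overnight 37 °C NB2 cultures diluted 1 in 10^4 in saline and added to the dilutions. Incubation at 37 °C with agitation, OD read every 15 min; MIC is the lowest concentration preventing any OD rise after 18 h.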
# [2] = system: Staphylococcus epidermidis; assay: Antibacterial activity against Staphylococcus epidermidis ATCC 14990 after 18 hrs; assay type: functional; settings: ATCC 14990, 18 h; in short: as §1
# Escherichia coli [3] = assay: Antibacterial activity against Escherichia coli ATCC 8739 after 18 hrs; assay type: functional; settings: ATCC 8739, 18 h; in short: as §1
# Proteus vulgaris = assay: Antibacterial activity against Proteus vulgaris OCC 195 after 18 hrs; assay type: functional; settings: OCC 195, 18 h; in short: as §1
# [4] = Antibacterial activity against Enterobacter cloacae ATCC 13047 after 18 hrs; assay type: functional, Enterobacter cloacae subsp. cloacae; settings: ATCC 13047, 18 h; in short: as §1
# [5] = system: Staphylococcus saprophyticus; assay: Antibacterial activity against Staphylococcus saprophyticus ATCC 15305 after 18 hrs; assay type: functional; settings: ATCC 15305, 18 h
# In short: (§2)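 Broth microdilution in Nutrient Broth No. 2. Ethanol stocks were diluted in broth to 0.01–128 µg/ml for triclosan and 0.25–256 µg/ml for glycosides. Overnight 37°C NB2 cultures were diluted 1 in 10^4 in saline and added to the wells. Plates were incubated at 37°C with OD read every 15 min after agitation. MIC was the lowest concentration giving no OD increase at 18 h.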
# [6] = Antibacterial activity against Salmonella enterica subspecies enterica serotype Virchow NCTC 5742 after 18 hrs; assay type: functional, Salmonella enterica subsp. enterica serovar Virchow; settings: NCTC 5742, 18 h; in short: as §1
# Streptococcus viridans = assay: Antibacterial activity against Streptococcus viridans OCC 234 after 18 hrs; assay type: functional; settings: OCC 234, 18 h; in short: as §2
# Streptococcus pneumoniae [7] = assay: Antibacterial activity against Streptococcus pneumoniae ATCC 49619 after 18 hrs; assay type: functional; settings: ATCC 49619, 18 h; in short: as §2
# Escherichia coli [8] = assay: Antibacterial activity against Escherichia coli ATCC 10536 after 18 hrs; assay type: functional; settings: ATCC 10536, 18 h; in short: as §1
# Klebsiella aerogenes [9] = assay: Antibacterial activity against Klebsiella aerogenes NCTC 8167 after 18 hrs; assay type: functional; settings: NCTC 8167, 18 h; in short: as §1
# Bacillus subtilis = assay: Antibacterial activity against Bacillus subtilis NCTC 10073 after 18 hrs; assay type: functional; settings: NCTC 10073, 18 h; in short: as §1
# [10] = Antibacterial activity against Salmonella enterica subspecies enterica serotype Arizonae OCC 706 after 18 hrs; assay type: functional, Salmonella enterica subsp. enterica serovar Arizonae; settings: OCC 706, 18 h; in short: as §1
# Serratia marcescens = assay: Antibacterial activity against Serratia marcescens OCC 217 after 18 hrs; assay type: functional; settings: OCC 217, 18 h; in short: as §1
# Salmonella enteritidis = assay: Antibacterial activity against Salmonella enterica subspecies enterica serotype Enteritidis 13076 after 18 hrs; assay type: functional, Salmonella enterica subsp. enterica serovar Enteritidis; settings: Salmonella enterica, 13076, 18 h; in short: as §1
# Citrobacter freundii [11] = assay: Antibacterial activity against Citrobacter freundii OCC 851 after 18 hrs; assay type: functional; settings: OCC 851, 18 h; in short: as §1
# Klebsiella pneumoniae [12] = assay: Antibacterial activity against Klebsiella pneumoniae ATCC 13883 after 18 hrs; assay type: functional; settings: ATCC 13883, 18 h; in short: as §1
# Hafnia alvei = assay: Antibacterial activity against Hafnia alvei 13337 after 18 hrs; assay type: functional; settings: Hafnia alvei, 13337, 18 h; in short: as §1
# [13] = Antibacterial activity against Salmonella enterica subspecies enterica serotype Pullorum OCC 273 after 18 hrs; assay type: functional, Salmonella enterica subsp. enterica serovar Pullorum; settings: OCC 273, 18 h; in short: as §1
# Staphylococcus aureus [14] = assay: Antibacterial activity against Staphylococcus aureus OCC 104 after 18 hrs; assay type: functional; settings: OCC 104, 18 h; in short: as §1
# Staphylococcus aureus [15] = assay: Antibacterial activity against Staphylococcus aureus ATCC 9144 after 18 hrs; assay type: functional; settings: ATCC 9144, 18 h; in short: as §1
# Pseudomonas aeruginosa = assay: Antibacterial activity against Pseudomonas aeruginosa ATCC 27853 after 18 hrs; assay type: functional; settings: ATCC 27853, 18 h; in short: as §1
# [16] = Antibacterial activity against Salmonella enterica subspecies enterica serotype Infantis OCC 2133 after 18 hrs; assay type: functional, Salmonella enterica subsp. enterica serovar Infantis; settings: OCC 2133, 18 h; in short: as §1
# Cronobacter sakazakii = assay: Antibacterial activity against Cronobacter sakazakii 29544 after 18 hrs; assay type: functional; settings: Cronobacter sakazakii, 29544, 18 h; in short: as §1
# [17] = system: Staphylococcus epidermidis; assay: Antibacterial activity against Staphylococcus epidermidis ATCC 12228 after 18 hrs; assay type: functional; settings: ATCC 12228, 18 h; in short: as §1
# [18] = Antibacterial activity against Salmonella enterica subspecies enterica serotype Indiana OCC 597 after 18 hrs; assay type: functional, Salmonella enterica subsp. enterica serovar Indiana; settings: OCC 597, 18 h; in short: as §1
# [19] = Antibacterial activity against Salmonella enterica subspecies enterica serotype Nottingham NCTC 7832 after 18 hrs; assay type: functional, Salmonella enterica subsp. enterica serovar Nottingham; settings: NCTC 7832, 18 h; in short: as §1
# Escherichia coli [20] = assay: Antibacterial activity against Escherichia coli OCC 122 after 18 hrs; assay type: functional; settings: OCC 122, 18 h; in short: as §1
# Staphylococcus aureus [21] = assay: Antibacterial activity against Staphylococcus aureus ATCC 6538 after 18 hrs; assay type: functional; settings: ATCC 6538, 18 h; in short: as §1
# Escherichia coli [22] = assay: Antibacterial activity against Escherichia coli ATCC 11775 after 18 hrs; assay type: functional; in short: as §1
# Citrobacter freundii [23] = assay: Antibacterial activity against Citrobacter freundii 8090 after 18 hrs; assay type: functional; settings: Citrobacter freundii, 8090, 18 h; in short: as §1
# Staphylococcus aureus [24] = assay: Antibacterial activity against Staphylococcus aureus ATCC 6538P after 18 hrs; assay type: functional; in short: as §1
# Klebsiella pneumoniae [25] = assay: Antibacterial activity against Klebsiella pneumoniae ATCC 10031 after 18 hrs; assay type: functional; settings: ATCC 10031, 18 h; in short: as §1
# Escherichia coli [26] = assay: Antibacterial activity against Escherichia coli NCTC 13216 after 18 hrs; assay type: functional; settings: NCTC 13216, 18 h; in short: as §1
# [27] = system: Staphylococcus haemolyticus; assay: Antibacterial activity against Staphylococcus haemolyticus OCC 2223 after 18 hrs; assay type: functional; settings: OCC 2223, 18 h; in short: as §2
# Enterococcus faecalis [28] = assay: Antibacterial activity against Enterococcus faecalis ATCC 29212 after 18 hrs; assay type: functional; settings: ATCC 29212, 18 h; in short: as §1
# Proteus mirabilis = assay: Antibacterial activity against Proteus mirabilis ATCC 12453 after 18 hrs; assay type: functional; settings: ATCC 12453, 18 h; in short: as §1
# Escherichia coli [29] = assay: Antibacterial activity against Escherichia coli ATCC 35218 after 18 hrs; assay type: functional; settings: ATCC 35218, 18 h; in short: as §1
# Escherichia coli [30] = assay: Antibacterial activity against Escherichia coli 700728 after 18 hrs; assay type: functional; settings: Escherichia coli, 700728, 18 h; in short: as §1
# Staphylococcus aureus [31] = assay: Antibacterial activity against Staphylococcus aureus OCC 106 after 18 hrs; assay type: functional; settings: OCC 106, 18 h; in short: as §1
# Staphylococcus aureus [32] = assay: Antibacterial activity against Staphylococcus aureus ATCC 25923 after 18 hrs; assay type: functional; settings: ATCC 25923, 18 h; in short: as §1
# Streptococcus pneumoniae [33] = assay: Antibacterial activity against Streptococcus pneumoniae 6305 after 18 hrs; assay type: functional; settings: Streptococcus pneumoniae, 6305, 18 h; in short: as §2
# [34] = Antibacterial activity against Salmonella enterica subspecies enterica serotype Poona NCTC 4840 after 18 hrs; assay type: functional, Salmonella enterica subsp. enterica serovar Poona; settings: NCTC 4840, 18 h; in short: as §1
# Salmonella typhimurium = assay: Antibacterial activity against Salmonella enterica subspecies enterica serotype typhimurium ATCC 14028 after 18 hrs; assay type: functional, Salmonella enterica subsp. enterica serovar Typhimurium; settings: ATCC 14028, 18 h; in short: as §1
# Escherichia coli [35] = assay: Antibacterial activity against Escherichia coli ATCC 25922 after 18 hrs; assay type: functional; settings: ATCC 25922, 18 h; in short: as §1
# Escherichia hermannii = assay: Antibacterial activity against Escherichia hermannii 33650 after 18 hrs; assay type: functional; settings: Atlantibacter hermannii, 33650, 18 h; in short: as §1
# Klebsiella aerogenes [36] = assay: Antibacterial activity against Enterobacter aerogenes ATCC 13048 after 18 hrs; assay type: functional; settings: ATCC 13048, 18 h; in short: as §1
# [37] = system: Salmonella enterica subsp. enterica serovar Abony; assay: Antibacterial activity against Salmonella enterica subspecies enterica serotype Abony NCTC 6017 after 18 hrs; assay type: functional; settings: NCTC 6017, 18 h; in short: as §1
# Staphylococcus aureus [38] = assay: Antibacterial activity against Staphylococcus aureus NCTC 13758 after 18 hrs; assay type: functional; settings: NCTC 13758, 18 h; in short: as §1
# Streptococcus pyogenes = assay: Antibacterial activity against Streptococcus pyogenes ATCC 19615 after 18 hrs; assay type: functional; settings: ATCC 19615, 18 h; in short: as §2
# Bacillus cereus = assay: Antibacterial activity against Bacillus cereus ATCC 14579 after 18 hrs; assay type: functional; settings: ATCC 14579, 18 h; in short: as §1
# Staphylococcus aureus [39] = assay: Antibacterial activity against Staphylococcus aureus ATCC 29213 after 18 hrs; assay type: functional; settings: ATCC 29213, 18 h; in short: as §1
# Aeromonas hydrophila = assay: Antibacterial activity against Aeromonas hydrophila OCC 778 after 18 hrs; assay type: functional; settings: OCC 778, 18 h; in short: as §1
# Enterococcus faecalis [40] = assay: Antibacterial activity against Enterococcus faecalis ATCC 33186 after 18 hrs; assay type: functional; settings: ATCC 33186, 18 h; in short: as §1
# Enterococcus faecium = assay: Antibacterial activity against Enterococcus faecium ATCC 19434 after 18 hrs; assay type: functional; settings: ATCC 19434, 18 h; in short: as §1
# [41] = Antibacterial activity against Salmonella enterica subspecies enterica serotype Dublin OCC 627 after 18 hrs; assay type: functional, Salmonella enterica subsp. enterica serovar Dublin; settings: OCC 627, 18 h; in short: as §1
# Streptococcus agalactiae = assay: Antibacterial activity against Streptococcus agalactiae OCC 182 after 18 hrs; assay type: functional; settings: OCC 182, 18 h; in short: as §2
structure (smiles),measurement,setting,value
Oc1cc(Cl)ccc1Oc1ccc(Cl)cc1Cl [TRICLOSAN],MIC,[1],0.01 µg/mL
same,MIC,[2],0.01 µg/mL
same,MIC,Escherichia coli [3],0.1 to 0.5 µg/mL
same,MIC,Proteus vulgaris,0.5 µg/mL
same,MIC,[4],0.5 µg/mL
same,MIC,[5],0.01 µg/mL
same,MIC,[6],0.5 to 1 µg/mL
same,MIC,Streptococcus viridans,4 µg/mL
same,MIC,Streptococcus pneumoniae [7],1 µg/mL
same,MIC,Escherichia coli [8],0.1 to 0.5 µg/mL
same,MIC,Klebsiella aerogenes [9],0.5 µg/mL
same,MIC,Bacillus subtilis,1 µg/mL
same,MIC,[10],0.5 to 1 µg/mL
same,MIC,Serratia marcescens,64 µg/mL
same,MIC,Salmonella enteritidis,0.5 to 1 µg/mL
same,MIC,Citrobacter freundii [11],0.5 µg/mL
same,MIC,Klebsiella pneumoniae [12],0.1 µg/mL
same,MIC,Hafnia alvei,0.1 µg/mL
same,MIC,[13],0.5 to 1 µg/mL
same,MIC,Staphylococcus aureus [14],0.01 µg/mL
same,MIC,Staphylococcus aureus [15],0.01 µg/mL
same,MIC,Pseudomonas aeruginosa,32 µg/mL
same,MIC,[16],0.5 to 1 µg/mL
same,MIC,Cronobacter sakazakii,0.5 µg/mL
same,MIC,[17],0.01 µg/mL
same,MIC,[18],0.5 to 1 µg/mL
same,MIC,[19],0.5 to 1 µg/mL
same,MIC,Escherichia coli [20],0.1 to 0.5 µg/mL
same,MIC,Staphylococcus aureus [21],0.01 µg/mL
same,MIC,Escherichia coli [22],0.1 to 0.5 µg/mL
same,MIC,Citrobacter freundii [23],0.5 µg/mL
same,MIC,Staphylococcus aureus [24],0.01 µg/mL
same,MIC,Klebsiella pneumoniae [25],0.1 µg/mL
same,MIC,Escherichia coli [26],0.1 to 0.5 µg/mL
same,MIC,[27],0.01 µg/mL
same,MIC,Enterococcus faecalis [28],8 µg/mL
same,MIC,Proteus mirabilis,0.5 µg/mL
same,MIC,Escherichia coli [29],0.1 to 0.5 µg/mL
same,MIC,Escherichia coli [30],0.1 to 0.5 µg/mL
same,MIC,Staphylococcus aureus [31],0.01 µg/mL
same,MIC,Staphylococcus aureus [32],0.01 µg/mL
same,MIC,Streptococcus pneumoniae [33],1 µg/mL
same,MIC,[34],0.5 to 1 µg/mL
same,MIC,Salmonella typhimurium,0.5 to 1 µg/mL
same,MIC,Escherichia coli [35],0.1 to 0.5 µg/mL
same,MIC,Escherichia hermannii,0.5 µg/mL
same,MIC,Klebsiella aerogenes [36],0.5 µg/mL
same,MIC,[37],0.5 to 1 µg/mL
same,MIC,Staphylococcus aureus [38],0.01 µg/mL
same,MIC,Streptococcus pyogenes,1 µg/mL
same,MIC,Bacillus cereus,2 µg/mL
same,MIC,Staphylococcus aureus [39],0.01 µg/mL
same,MIC,Aeromonas hydrophila,8 µg/mL
same,MIC,Enterococcus faecalis [40],8 µg/mL
same,MIC,Enterococcus faecium,4 µg/mL
same,MIC,[41],0.5 to 1 µg/mL
same,MIC,Streptococcus agalactiae,4 µg/mL
